Data on 14 molecules can be found in ChEMBL document CHEMBL2069224, “Synthesis and cytotoxic activity of non-naturally substituted 4-oxycoumarin derivatives” (Bioorg Med Chem Lett, 2012).

≈ marks a conversion by molar mass, not a printed value. Calls of active or inactive are those of the source. The calls are words filed in the database; no cut-off is given here.

Data set [1] can be described thus: Cytotoxicity against mouse Neuro2a cells after 72 hrs by WST1 assay in presence of 20% FBS. Conditions: N2a. Type of data set: functional, cell-based. In a few lines:
(§1)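 Cells were cultured with 10% FBS. Viability runs used 10% or 20% FBS and 72 h exposure over 0.01–100 µM. WST-1 cleavage to formazan was read at 450 nm. % viable cells vs vehicle was fitted by nonlinear least squares to give IC50.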

The test system of data set [2] is HL-60. Kind of data set: Cytotoxicity against human HL60 cells after 72 hrs by WST1 assay in presence of 20% FBS. Type of data set: functional, cell-based. As to conditions: HL-60, 72 h. The essentials: (§2)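 HL-60 cells from ATCC were grown in IMDM with 2 mM L-glutamine, 20% FBS, amphotericin B, penicillin and streptomycin at 37 °C under 5% CO2. Suspension cells were seeded without an attachment wait, then treated 72 h at 0.01–100 µM in 10% or 20% FBS. WST-1 was added at 1/10 volume for 60 min at 37 °C and A450 read. IC50 came from a nonlinear least-squares fit of % viable cells vs vehicle.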

Data set [3] deals with U-937. Kind of data set: Cytotoxicity against human U937 cells after 72 hrs by WST1 assay in presence of 20% FBS. Type of data set: functional, cell-based. Conditions: U-937, 72 h. The essentials:
as §1

Data set [4] concerns MCF7. Kind of data set: Cytotoxicity against human MCF7 cells after 72 hrs by WST1 assay in presence of 20% FBS. Type of data set: functional, cell-based. As to conditions: MCF7, 72 h. In a few lines: (§3)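 MCF-7 cells from ATCC were grown in RPMI 1640 with 10% FBS, 2 mM L-glutamine and antibiotics at 37 °C under 5% CO2. They were seeded in 96-well plates, allowed to attach 24 h, then treated 72 h at 0.01–100 µM in 10% or 20% FBS. WST-1 was added at 1/10 volume for 60 min at 37 °C and A450 read. IC50 came from nonlinear least-squares fitting of % viability vs vehicle.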

Data set [5] relates to HL-60. Kind of data set: Cytotoxicity against human HL60 cells assessed as cell viability at 10 uM after 72 hrs by WST1 assay relative to control. Type of data set: functional. Conditions: HL-60, 72 h, read-out: Activity. The essentials:
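Suspension HL-60 cells were kept in IMDM with 20% FBS, L-glutamine and antibiotics at 37 °C under 5% CO2. They were seeded without an attachment wait and exposed 72 h to a single 10 µM concentration. WST-1 was added at 1/10 volume, incubated 60 min at 37 °C, and formazan read at 450 nm. Viability is given as % of vehicle-treated cells, from three independent experiments in triplicate.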

For data set [6], the system named is MCF7. Kind of data set: Cytotoxicity against human MCF7 cells assessed as cell viability at 10 uM after 72 hrs by WST1 assay relative to control. Type of data set: functional. As to conditions: MCF7, 72 h, read-out: Activity. The essentials: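 After 24 h attachment, MCF-7 cells (RPMI 1640, 10% FBS, L-glutamine, antibiotics, 37 °C, 5% CO2) were exposed 72 h to a single 10 µM concentration. WST-1 was added at 1/10 volume, incubated 60 min at 37 °C, and absorbance read at 450 nm. Viability is expressed as % of vehicle-treated cells, from three independent experiments each in triplicate.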

The subject of data set [7] is HL-60. Kind of data set: Cytotoxicity against human HL60 cells after 72 hrs by WST1 assay in presence of 10% FBS. Type of data set: functional, cell-based. In a few lines: as §2
Data set [8] in a line: Solubility of the compound in RPMI 1640 medium by microscopic analysis. Type of data set: physicochemical. In a few lines: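 Compound solubility in the assay medium was judged by microscopic inspection.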
Data set [9] relates to MCF7. Kind of data set: Cytotoxicity against human MCF7 cells after 72 hrs by WST1 assay in presence of 10% FBS. Type of data set: functional, cell-based. In a few lines: as §3
A further data set deals with N2a. Kind of data set: Cytotoxicity against mouse Neuro2a cells after 72 hrs by WST1 assay in presence of 10% FBS. Type of data set: functional, cell-based. The essentials:
as §1

The test system of data set [10] is U-937. Kind of data set: Cytotoxicity against human U937 cells after 72 hrs by WST1 assay in presence of 10% FBS. Type of data set: functional, cell-based. The essentials:
as §1

As for `O=c1ccc2ccccc2o1` [COUMARIN], the IC50 (in data set [1]; in the data set on HL-60 [2]; in the data set on U-937 [3]; in the data set on MCF7 [4]) was more than 50 µM each time.
Turning to `COc1ccc(-c2c(O)c3cc(C)ccc3oc2=O)cc1`, the figures for the viability at 10 µM in the data set with HL-60 [5] and in the data set with MCF7 [6] were 83.9% and 106%, respectively.
The matching figures for `Cc1ccc2oc(=O)c(-c3ccccc3)c(OCc3ccccc3)c2c1`: 92.3% and 53.5%.
On the same counts, the results for `COc1ccc(-c2c(O)c3ccccc3oc2=O)c(OC)c1` are 100% and 91.9%.
On the same counts, the results for `Cc1ccc2oc(=O)cc(OCc3ccccc3)c2c1` are 76% and 104%.
Regarding `O=c1cc(OCc2ccccc2)c2ccccc2o1`, the viability at 10 µM with HL-60 [5] was determined as 72.7%; with MCF7 [6] it was 95%.
On the same counts, the results for `Cc1ccc2oc(=O)c(-c3ccccc3)c(O)c2c1` are 73.9% and 72.6%.
The matching figures for `O=c1oc2ccccc2c(O)c1-c1ccccc1`: 73.4% and 96.7%.
With `COc1ccc(-c2c(O)c3cc(C)ccc3oc2=O)c(OC)c1`, the figures for the viability at 10 µM with HL-60 [5] and in the data set with MCF7 [6] were 74.4% and 69%, respectively.
As to `CC/C(=C(\c1ccccc1)c1ccc(OCCN(C)C)cc1)c1ccccc1` [TAMOXIFEN], the values for the 50% inhibitory concentration (IC50) in the data set with HL-60 [2] and in the data set on MCF7 [4] were 14.3 µM and 8.6 µM, respectively.
On to `COc1cc(OC)c2c(O)cc(=O)oc2c1`, for which the viability at 10 µM with HL-60 [5] came out at 23.2%; with MCF7 [6] it was 17.1%. In addition, the IC50 came to 0.55 µM in data set [1], 2 µM with HL-60 [2], 0.21 µM in the data set with U-937 [3] and 2.1 µM in the data set on MCF7 [4]. For the same molecule, the outcome with HL-60 [7], with MCF7 [9], with N2a and in the data set on U-937 [10] was Active. The same molecule displayed a solubility in [8] of 20 µM (≈ 4.44 µg/mL).
Turning to `COc1ccc2c(O)cc(=O)oc2c1OC`, the viability at 10 µM in the data set on HL-60 [5] turned out to be 28.9%; in the data set on MCF7 [6] it was 114%. The IC50 in data set [1] was found to be 1.4 µM; in the data set on HL-60 [2] it was 9.1 µM; in the data set on U-937 [3] it was 4.3 µM; in the data set on MCF7 [4], 62.3 µM. The result in the data set on HL-60 [7], with N2a and in the data set with U-937 [10] was Active. In [8], the solubility amounted to 100 µM (≈ 22.2 µg/mL).
Regarding `COc1ccc(-c2c(O)c3ccccc3oc2=O)cc1`, the viability at 10 µM in the data set with HL-60 [5] was determined as 86.6%; in the data set on MCF7 [6], 115%.
The matching figures for `O=c1oc2ccccc2c(OCc2ccccc2)c1-c1ccccc1`: 94.7% and 113%.
